Published values gathered from unrelated publications.

For `Cc1cc(-c2ccnc3[nH]cc(F)c23)cc(F)c1[C@@]1(O)[C@H](C)CN(C(=O)CN)C[C@@H]1C`, the AUC(0-t) was 18400 ng·h/mL (male CD-1 mouse; plasma; intravenous; 1 mg/kg).
`Cc1ccc(N(c2ccc(NC(=O)CN(C)c3ccccc3N3CCCC3=O)cc2)C(C)C)cc1` has an AUC(0-t) of 2710 ng·h/mL (male CD-1 mouse; plasma; oral; 20 mg/kg).
`O=C1CCC(N2Cc3cc(C4CCN(Cc5ccccc5)CC4)ccc3C2=O)C(=O)N1` (stereo not drawn) gave an AUC(0-t) of 594 ng·h/mL (male CD-1 mouse; plasma; oral; 3 mg/kg).
The AUC(0-t) of `Cc1ccc2c(c1)C(=O)[C@]1(O)CCN(c3ccc4nc(C)ccc4c3)C1=N2.Cl` is reported as 0.98 µM·h (C57BL/6 mouse; plasma; subcutaneous; 2 mg/kg).
With `NCc1ccc(-c2nn(Cc3ccccc3)c3ccccc23)o1` the AUC(0-t) was 9120 ng·h/mL (male CD-1 mouse; plasma; intraperitoneal; 30 mg/kg).
`CN(C)C(=O)c1cc2cnc(Nc3ccc(-c4ccc5c(=O)cc(N6CCOCC6)oc5c4)cc3)nc2n1C1CCCC1.Cl` has an AUC(0-t) of 7480 ng·h/mL (BALB/c mouse; plasma; oral; 20 mg/kg).
`OCc1ccc(-c2nn(Cc3ccccc3)c3ccccc23)o1` gave an AUC(0-t) of 1070 ng·h/mL (male CD-1 mouse; plasma; intravenous; 5 mg/kg).
The AUC(0-t) of `Cc1ccc(OCC(=O)N[C@@H](Cc2c[nH]c3ccccc23)C(=O)OC(C)C)cc1` is reported as 3260 ng·h/mL (male Sprague-Dawley mouse; plasma; oral; 20 mg/kg).
`COC1=CC(c2ccc[nH]2)=N/C1=C\c1[nH]c(Cc2ccc(OC(F)(F)F)cc2)cc1Cc1ccc(OC(F)(F)F)cc1` has an AUC(0-t) of 494000 ng·h/mL (male CD-1 mouse; liver; oral; 40 mg/kg; single dose).
With `Cc1ncsc1-c1ccc([C@H](CC(=O)N2CC3(C2)CN(c2ccc(C#Cc4ccc(C(=O)N5CCC(n6cc(-c7ccc8c(c7)CCN8C(=O)Cc7cccc(OC(F)(F)F)c7)c7c(N)ncnc76)CC5)cc4)cn2)C3)NC(=O)[C@@H]2C[C@@H](O)CN2C(=O)[C@@H](NC(=O)C2(F)CC2)C(C)(C)C)cc1` the AUC(0-t) was 5920 ng·h/mL (male C57BL/6 mouse; plasma; intravenous; 1 mg/kg).
For `Cc1cc(-c2ccnc3[nH]cc(F)c23)cc(F)c1[C@@]1(O)[C@H](C)CN(C2CCS(=O)(=O)CC2)C[C@@H]1C`, the AUC(0-t) was 3020 ng·h/mL (male CD-1 mouse; plasma; intravenous; 1 mg/kg).
For `OCc1nc2ccc(NCc3ccc(C(F)(F)F)cc3)cc2[nH]1`, the AUC(0-t) was 2730 ng·h/mL (male BALB/c mouse; plasma; oral; 10 mg/kg).
`Oc1ccc([C@@H]2Oc3ccc(O)cc3[C@@H]3CCC[C@@H]32)cc1` has an AUC(0-t) of 1.17 µM·h (male C57BL/6 mouse; plasma; oral; 10 mg/kg).
With `COC1=CC(c2ccc[nH]2)=N/C1=C\c1cc(Cc2ccc(OC(F)(F)F)cc2)c(C)[nH]1.Cl` the AUC(0-t) was 8220 ng·h/mL (male CD-1 mouse; plasma; oral; 40 mg/kg; single dose).
`C[C@@H](CN1CCC(n2c(=O)[nH]c3cc(Cl)ccc32)CC1)NC(=O)c1ccc2ccccc2c1` has an AUC(0-t) of 0.302 ng·h/mL (male CD-1 mouse; brain; intravenous; 1 mg/kg; single dose).
`Cc1nc2ccc(OCc3ccc(C(F)(F)F)cc3)cc2[nH]1` gave an AUC(0-t) of 13200 ng·h/mL (male BALB/c mouse; plasma; oral; 10 mg/kg).
With `NCc1ccc(-c2nn(Cc3ccncc3)c3ccccc23)o1` the AUC(0-t) was 314 ng·h/mL (male CD-1 mouse; plasma; oral; 10 mg/kg).
The AUC(0-t) of `Cc1ncsc1-c1ccc([C@H](C)NC(=O)[C@@H]2C[C@@H](O)CN2C(=O)[C@@H](NC(=O)CCCCCCCCC(=O)N2CCC(n3cc(-c4ccc5c(c4)CCN5C(=O)Cc4cccc(OC(F)(F)F)c4)c4c(N)ncnc43)CC2)C(C)(C)C)cc1` is reported as 1240 ng·h/mL (male C57BL/6 mouse; plasma; intravenous; 1 mg/kg).
